Experimental findings from ChEMBL document CHEMBL2163325, “Discovery of phosphoinositide 3-kinases (PI3K) p110β isoform inhibitor 4-[2-hydroxyethyl(1-naphthylmethyl)amino]-6-[(2S)-2-methylmorpholin-4-yl]-1H-pyrimidin-2-one, an effective antithrombotic agent without associated bleeding and insulin resistance” (Bioorg Med Chem Lett, 2012) are described below.

Data set [1] concerns the target Phosphatidylinositol 4,5-bisphosphate 3-kinase catalytic subunit beta isoform (Homo sapiens, UniProt P42338). The experiment in a line: Inhibition of human recombinant His6-tagged PI3K p110beta expressed in baculovirus infected cells using DiC8-PI(4,5)P2 as substrate after 20 mins by AlphaScreen assay. (In general: In Alpha technology, singlet oxygen from a donor bead excites a nearby acceptor bead.)

Data set [2] can be described thus: Lipophilicity, log D of the compound at pH 7.4 by HPLC analysis. In kind it is physicochemical. The following applies: buffer. The method, boiled down: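 LogD measured at pH 7.4 by HPLC.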
A further data set is filed under the species Homo sapiens. Kind of data set: Selectivity ratio of IC50 for human PI3K p110alpha to IC50 for human PI3K p110beta.
For data set [3], the target named is Phosphatidylinositol 4,5-bisphosphate 3-kinase catalytic subunit alpha isoform (Homo sapiens, UniProt P42336). The experiment in a line: Inhibition of human recombinant His6-tagged PI3K p110alpha expressed in baculovirus infected cells using DiC8-PI(4,5)P2 as substrate after 20 mins by AlphaScreen assay.
Data set [4] can be described thus: Toxicity in human adipocytes assessed as inhibition of insulin-induced glucose uptake. It is filed as cell-based, Adipocyte.
The test system of the next data set is Rattus norvegicus. The experiment in a line: Toxicity in overnight fasted Sprague-Dawley rat assessed as induction of insulin resistance administered as 30 mins infusion. It is filed as organism-based. To be noted: in vivo, iv, 0.5 h. The method, boiled down:
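Overnight fasted SD rats (N = 6) infused with 4 consecutive escalating doses, each over 30 min. Blood taken at the end of each interval for plasma exposure, glucose and insulin. HOMA index is glucose × insulin, normalized to vehicle controls (N = 4) and pretreatment medians. Mean ± SEM.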

The target in another data set is Cytochrome P450 2C9 (Homo sapiens, UniProt P11712). The experiment in a line: Inhibition of CYP2C9. It is filed as ADME.
A further data set concerns the target Cytochrome P450 3A4 (Homo sapiens, UniProt P08684). Kind of data set: Inhibition of CYP3A4. It is filed as ADME.

The term IC50 denotes the midpoint of a concentration-inhibition curve. The term logD denotes lipophilicity at a set pH, counting ionised and neutral species. Lower therefore signals lower lipophilicity.

Sequence of Phosphatidylinositol 4,5-bisphosphate 3-kinase catalytic subunit beta isoform (P42338 whole entry, canonical isoform): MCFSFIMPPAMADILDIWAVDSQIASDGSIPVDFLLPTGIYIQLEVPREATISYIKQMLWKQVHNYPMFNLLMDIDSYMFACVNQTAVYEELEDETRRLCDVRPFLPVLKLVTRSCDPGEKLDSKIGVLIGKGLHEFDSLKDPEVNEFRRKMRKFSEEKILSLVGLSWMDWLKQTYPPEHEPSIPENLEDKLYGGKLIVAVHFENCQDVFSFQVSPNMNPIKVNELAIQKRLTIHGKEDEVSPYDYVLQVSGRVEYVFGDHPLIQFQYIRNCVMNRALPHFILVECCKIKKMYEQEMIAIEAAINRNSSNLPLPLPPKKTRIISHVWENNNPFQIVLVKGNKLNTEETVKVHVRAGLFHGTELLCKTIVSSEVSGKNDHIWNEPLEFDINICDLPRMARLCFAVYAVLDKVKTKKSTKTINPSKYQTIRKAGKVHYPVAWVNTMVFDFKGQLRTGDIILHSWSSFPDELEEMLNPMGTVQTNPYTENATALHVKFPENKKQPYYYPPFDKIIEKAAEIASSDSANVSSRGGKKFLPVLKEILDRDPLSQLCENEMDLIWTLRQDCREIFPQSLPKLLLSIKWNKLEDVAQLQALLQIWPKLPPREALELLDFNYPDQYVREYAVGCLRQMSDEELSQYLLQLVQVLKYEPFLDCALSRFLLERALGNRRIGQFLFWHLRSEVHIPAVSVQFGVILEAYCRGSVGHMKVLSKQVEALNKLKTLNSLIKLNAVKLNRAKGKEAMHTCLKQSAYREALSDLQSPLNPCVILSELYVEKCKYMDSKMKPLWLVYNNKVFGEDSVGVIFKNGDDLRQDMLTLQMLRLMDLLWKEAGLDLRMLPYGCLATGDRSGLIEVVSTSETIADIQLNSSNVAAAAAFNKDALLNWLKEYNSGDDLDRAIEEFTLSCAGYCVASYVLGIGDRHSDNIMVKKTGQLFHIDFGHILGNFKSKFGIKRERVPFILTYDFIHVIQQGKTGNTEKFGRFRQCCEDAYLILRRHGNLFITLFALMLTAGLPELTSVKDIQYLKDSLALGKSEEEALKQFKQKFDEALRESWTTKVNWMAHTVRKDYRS
Sequence of Phosphatidylinositol 4,5-bisphosphate 3-kinase catalytic subunit alpha isoform (P42336 whole entry, canonical isoform): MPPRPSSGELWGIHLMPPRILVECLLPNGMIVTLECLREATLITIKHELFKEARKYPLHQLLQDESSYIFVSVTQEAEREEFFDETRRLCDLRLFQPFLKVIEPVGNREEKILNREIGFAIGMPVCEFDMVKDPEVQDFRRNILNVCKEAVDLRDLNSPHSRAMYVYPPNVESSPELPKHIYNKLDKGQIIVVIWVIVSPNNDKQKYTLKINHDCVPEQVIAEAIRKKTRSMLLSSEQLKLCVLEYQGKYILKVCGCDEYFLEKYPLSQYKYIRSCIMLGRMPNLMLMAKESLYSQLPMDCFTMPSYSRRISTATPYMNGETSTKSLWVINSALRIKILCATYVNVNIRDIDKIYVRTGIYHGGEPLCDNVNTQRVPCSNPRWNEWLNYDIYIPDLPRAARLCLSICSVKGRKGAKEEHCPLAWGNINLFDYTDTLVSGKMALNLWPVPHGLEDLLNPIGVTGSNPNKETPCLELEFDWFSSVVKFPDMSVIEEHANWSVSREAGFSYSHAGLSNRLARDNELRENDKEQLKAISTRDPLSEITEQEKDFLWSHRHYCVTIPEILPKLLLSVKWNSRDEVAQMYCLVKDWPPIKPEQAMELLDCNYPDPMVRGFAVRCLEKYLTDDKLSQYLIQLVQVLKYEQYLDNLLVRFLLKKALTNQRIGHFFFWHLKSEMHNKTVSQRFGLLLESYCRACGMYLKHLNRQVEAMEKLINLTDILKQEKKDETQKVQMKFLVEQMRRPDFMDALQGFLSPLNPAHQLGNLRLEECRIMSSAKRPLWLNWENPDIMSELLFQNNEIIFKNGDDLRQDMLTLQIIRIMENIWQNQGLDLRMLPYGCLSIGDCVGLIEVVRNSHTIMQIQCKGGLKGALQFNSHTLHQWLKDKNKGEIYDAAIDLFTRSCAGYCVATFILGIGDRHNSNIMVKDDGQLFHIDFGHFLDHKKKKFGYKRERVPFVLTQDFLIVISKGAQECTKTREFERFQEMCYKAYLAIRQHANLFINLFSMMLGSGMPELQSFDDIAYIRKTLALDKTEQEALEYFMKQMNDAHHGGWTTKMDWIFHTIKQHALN
Sequence of Cytochrome P450 2C9 (P11712 whole entry): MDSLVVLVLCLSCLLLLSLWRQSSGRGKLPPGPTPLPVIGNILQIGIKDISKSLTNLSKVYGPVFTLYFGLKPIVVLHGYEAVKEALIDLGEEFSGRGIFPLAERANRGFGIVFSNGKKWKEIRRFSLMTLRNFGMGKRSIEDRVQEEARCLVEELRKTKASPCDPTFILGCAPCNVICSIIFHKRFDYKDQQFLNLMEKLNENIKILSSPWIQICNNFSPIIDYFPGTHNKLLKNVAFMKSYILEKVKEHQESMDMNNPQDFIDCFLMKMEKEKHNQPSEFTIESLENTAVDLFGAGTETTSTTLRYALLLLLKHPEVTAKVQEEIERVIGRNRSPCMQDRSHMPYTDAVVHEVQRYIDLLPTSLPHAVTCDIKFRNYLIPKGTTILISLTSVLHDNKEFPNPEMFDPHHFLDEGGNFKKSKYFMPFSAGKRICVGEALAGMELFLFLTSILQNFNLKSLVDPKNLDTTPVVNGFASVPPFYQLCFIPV
Sequence of Cytochrome P450 3A4 (P08684 whole entry): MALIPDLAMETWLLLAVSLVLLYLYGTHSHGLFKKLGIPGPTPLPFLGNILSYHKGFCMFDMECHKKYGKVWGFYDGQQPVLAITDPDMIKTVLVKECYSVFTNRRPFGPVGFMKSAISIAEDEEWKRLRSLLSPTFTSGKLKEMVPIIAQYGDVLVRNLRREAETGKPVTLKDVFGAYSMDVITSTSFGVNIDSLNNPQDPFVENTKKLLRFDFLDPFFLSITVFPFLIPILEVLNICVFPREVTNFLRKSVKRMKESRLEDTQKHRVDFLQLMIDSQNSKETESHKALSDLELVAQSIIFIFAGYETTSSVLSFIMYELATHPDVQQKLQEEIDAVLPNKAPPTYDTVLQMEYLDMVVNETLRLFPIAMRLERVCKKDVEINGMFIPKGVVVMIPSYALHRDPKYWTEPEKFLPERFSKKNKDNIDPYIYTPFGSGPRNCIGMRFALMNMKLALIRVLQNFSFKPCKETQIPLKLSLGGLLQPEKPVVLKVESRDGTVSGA

`CC(O)CN(Cc1cccc2ccccc12)c1cc(N2CCOCC2)nc(=O)[nH]1` (stereo unspecified): the IC50 was found to be 0.14 µM in data set [1] and 112 µM in data set [3]. The molecule also registered a logD in data set [2] of 2. Also, the Ratio IC50 in the data set listed under Homo sapiens amounted to 808.

For the molecule `O=c1nc(N2CCOCC2)cc(N(CCO)Cc2cccc3ccccc23)[nH]1`, the figures for the IC50 in data set [1] and in data set [3] were 0.09 µM and 30.8 µM, respectively. The molecule also gave a logD in data set [2] of 1.55. Besides, the Ratio IC50 in the data set listed under Homo sapiens worked out at 340.

On to `CN(C)CCN(Cc1cccc2ccccc12)c1cc(N2CCOCC2)nc(=O)[nH]1`, for which the IC50 in data set [1] was 3.1 µM; in data set [3] it was above 83.3 µM. This molecule registered a logD in data set [2] of 1.4. In addition, the Ratio IC50 in the data set listed under Homo sapiens was above 26.

`CC1CN(c2cc(=O)[nH]c(NCc3cccc4ccccc34)n2)CCO1` (stereo unspecified): the IC50 in data set [1] amounted to 0.034 µM; in data set [3], 2.2 µM. For the same molecule, in data set [2], the logD is 2.9. The Ratio IC50 in the data set filed under Homo sapiens worked out at 65.

On to `CCC(O)CN(Cc1cccc2ccccc12)c1cc(N2CCOCC2)nc(=O)[nH]1` (stereo unspecified), for which the figures for the half-inhibitory concentration (IC50) in data set [1] and in data set [3] were 0.22 µM and 149 µM, respectively. Further, the logD in data set [2] was 2.5. In addition, in the data set filed under Homo sapiens, the Ratio IC50 is 690.

For the molecule `COC1CN(c2cc(=O)[nH]c(NCc3cccc4ccccc34)n2)C1`, the IC50 was found to be 24 µM in data set [1] and 82.6 µM in data set [3]. Further, in data set [2], the logD is 2.7.

In the case of `O=c1cc(N2CCC(O)CC2)nc(NCc2cccc3ccccc23)[nH]1`, the results for the IC50 in data set [1] and in data set [3] were 31 µM and 160 µM, respectively. This molecule also registered a logD in data set [2] of 1.6.

On to `O=c1nc(N2CCOCC2)cc(N(CCCO)Cc2cccc3ccccc23)[nH]1`, for which the results for the IC50 in data set [1] and in data set [3] were 0.1 µM and 51.5 µM, respectively. Also, the logD in data set [2] turned out to be 1.75. Moreover, the Ratio IC50 in the data set listed under Homo sapiens came out at 524.

With `O=c1nc(N2CCOCC2)cc(N(CCCCO)Cc2cccc3ccccc23)[nH]1`, the values for the 50% inhibitory concentration (IC50) in data set [1] and in data set [3] were 0.2 µM and 73.7 µM, respectively. This molecule also displayed a logD in data set [2] of 1.8. For the same molecule, the Ratio IC50 in the data set listed under Homo sapiens was 373.

As for `O=c1nc(N2CCOCC2)cc(N(Cc2cccc3ccccc23)C2CC2)[nH]1`, the values for the IC50 in data set [1] and in data set [3] were 0.97 µM and 76 µM, respectively. The molecule further returned a pH-dependent lipophilicity (logD) in data set [2] of 2.6. In addition, the Ratio IC50 in the data set listed under Homo sapiens came out at 78.

Regarding `CN(C)CCCN(Cc1cccc2ccccc12)c1cc(N2CCOCC2)nc(=O)[nH]1`, the figures for the IC50 in data set [1] and in data set [3] were 1.2 µM and above 83.3 µM, respectively. In data set [2], this molecule yielded a pH-dependent lipophilicity (logD) of 1.5. Further, in the data set filed under Homo sapiens, the Ratio IC50 was above 64.

Turning to `O=c1cc(-c2cn[nH]c2)nc(NCc2cccc3ccccc23)[nH]1`, the IC50 in data set [1] was determined as 11 µM; in data set [3], 62.3 µM. In data set [2], the logD came to 1.9.

Consider `Cc1cc([C@@H](C)Nc2ccccc2C(=O)O)c2nc(N3CCOCC3)cc(=O)n2c1` [AZD-6482], for which, in data set [4], the IC50 was 4.4 µM. The Activity result in the data set on Rattus norvegicus is given as “Dose-dependent effect”.

As to `Cc1cc(-c2cc(=O)[nH]c(NCc3cccc4ccccc34)n2)ccn1`, the IC50 in data set [1] came to 0.007 µM; at Cytochrome P450 2C9, 0.4 µM; at Cytochrome P450 3A4, 0.7 µM; in data set [3] it was 0.84 µM. Besides, the logD in data set [2] was 2.6.

Regarding `C[C@@H]1CN(c2cc(N(CCO)Cc3cccc4ccccc34)[nH]c(=O)n2)CCO1`, the IC50 in data set [1] came out at 1 µM; in data set [3], 349 µM. In data set [2], this molecule gave a logD of 1.9.

In the case of `CN(Cc1cccc2ccccc12)c1cc(N2CCOCC2)nc(=O)[nH]1`, the IC50 was 0.6 µM in data set [1] and 212 µM in data set [3]. In data set [2], this molecule showed a logD of 2.37. The Ratio IC50 in the data set filed under Homo sapiens was determined as 355.

As to `CC(C)(CO)CN(Cc1cccc2ccccc12)c1cc(N2CCOCC2)nc(=O)[nH]1`, the IC50 in data set [1] turned out to be 1.4 µM; in data set [3], 205 µM. Also, the log distribution coefficient (logD) in data set [2] stood at 3.15. The Ratio IC50 in the data set listed under Homo sapiens amounted to 143.

Consider `CCN(Cc1cccc2ccccc12)c1cc(N2CCOCC2)nc(=O)[nH]1`, for which the values for the IC50 in data set [1] and in data set [3] were 0.13 µM and 82.8 µM, respectively. In data set [2], this molecule gave a logD of 2.5. Further, the Ratio IC50 in the data set listed under Homo sapiens was 628.

Consider `O=c1nc(N2CCOCC2)cc(N(Cc2cccc3ccccc23)CC(O)C(F)(F)F)[nH]1` (stereo unspecified), for which the IC50 was 0.98 µM in data set [1] and 56.9 µM in data set [3]. Besides, the log distribution coefficient (logD) in data set [2] was determined as 3. Moreover, the Ratio IC50 in the data set listed under Homo sapiens is 58.
